From PubChem BioAssay
An excerpt weighted towards active compounds, which were near 2.7% of everything screened.
CaV13 FRET inh = Disruptors of the CACNA1D IQ motif to Ca2+-dependent inactivation inhibitor domain association, primary screening, Förster resonance energy transfer in intact living …; HEK cells, CFP/YFP FRET ICDI-IQ, plate reader, 10 min; percent FRET-ratio fall versus neutral wells; inhibition, % at 12.3 µM; 340,000 compounds, 0.098% hits;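 active means mean replicate inhibition of at least 30% and at least 1% of replicates passing that level; inconclusive means only one of the two criteria is met; inactive means neither criterion is met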
MLL AF4-AF9 inh = inhibitors of human MLL-AF4/AF9 interaction. P42568. AlphaScreen, biotin-AF4 peptide binding to FLAG-AF9. inhibition, % at 10 µM. 350,000 compounds, 0.47% hits;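 active means every replicate reaching a set inhibition limit, whatever the replicate mean, cut at about 25% in these data; inconclusive means mean inhibition reaches that limit but some replicates miss it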
DENV2 CPE = protects cells from dengue virus 2 cytopathic effect; CPE inhibition, % at 9.99 µM; 350,000 compounds, 1.7% hits; DENV2-infected cells, cytopathic effect rescue, plate reader; in the data active means CPE inhibition above about 20%, passing the limit was not always enough; inconclusive means no clear call, values can overlap the other calls; tested in BHK-21 cells
S100A4 MyoIIA = S100A4-myosin IIA interaction inhibition; P26447; S100A4/TAMRA-MyoIIA peptide fluorescence polarization; inhibition, % at 10.7 µM; 360,000 compounds, 0.14% hits; AID 652163;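 active means mean inhibition of at least 70% across replicates, with every replicate also reaching that level; inconclusive means mean inhibition reaches 70% but some replicates fall short; inactive means mean inhibition below 70%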
Target sequence (P26447 whole entry, looked up): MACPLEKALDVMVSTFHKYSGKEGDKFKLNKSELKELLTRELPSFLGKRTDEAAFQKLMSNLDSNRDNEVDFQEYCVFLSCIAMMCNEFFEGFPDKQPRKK
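Material: S100A4 monomer protein | Medium: HEPES pH 7.2 with CaCl2, KCl, NaCl, DTT, Triton | Reagent: Labelled myosin peptide probe, 5 nM | Doses: One dose per compound | Times: 5 min incubation before reading | Benchmarks: Neutral control DMSO, positive control TFP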
SIRT5 block = blocks human SIRT5 desuccinylation of peptide | inhibition, % at 15 µM | Q9NXA8 | Purified SirT5, succinyl-peptide AMC, trypsin-coupled fluorescence | 330,000 compounds, 1.1% hits; in the data active means inhibition above about 15%; inconclusive means no clear call, values can overlap the other calls
Target sequence (Q9NXA8 whole entry, looked up): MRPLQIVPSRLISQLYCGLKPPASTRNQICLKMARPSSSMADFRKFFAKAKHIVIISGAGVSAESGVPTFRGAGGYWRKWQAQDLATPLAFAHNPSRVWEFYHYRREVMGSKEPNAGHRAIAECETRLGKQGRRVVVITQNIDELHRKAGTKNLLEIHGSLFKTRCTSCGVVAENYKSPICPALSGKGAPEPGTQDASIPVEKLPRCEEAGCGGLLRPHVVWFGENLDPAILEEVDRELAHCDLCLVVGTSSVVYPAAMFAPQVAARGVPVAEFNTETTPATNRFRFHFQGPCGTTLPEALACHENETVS
Each line names hits and unclear results; the compound was inactive in the other large screens.

CCNC(=O)N1C[C@H]2CON(C)[C@H]2C[C@H]1c1ccc(N2CCCCC2)cc1	none (no result: MLL AF4-AF9 inh)
CC(=O)OCC(=O)N1CCN(C(=O)C(=O)c2cccc(C(F)(F)F)c2)CC1	none (no result: SIRT5 block)
CC(C)NC(=O)Nc1ccc2c(c1)C(=O)N([C@@H](C)CO)C[C@@H](C)[C@H](CN(C)Cc1ccc(C(F)(F)F)cc1)OCCCC[C@@H](C)O2	SIRT5 block 17 (no result: CaV13 FRET inh)
COc1ccc2c3c(n(C)c2c1)[C@H](CO)NCC31CCN(C(=O)CC2CC2)CC1	none (no result: CaV13 FRET inh, S100A4 MyoIIA, SIRT5 block)
CCC(=O)N1C[C@H](C)[C@H](OC)CN(C)C(=O)c2ccc(NC(=O)NC(C)C)cc2OC[C@H]1C	DENV2 CPE 69.8 (no result: CaV13 FRET inh)
COc1cccc(S(=O)(=O)N2CC3(CN[C@@H](CO)c4c3c3ccc(OC)cc3n4C)C2)c1	none (no result: CaV13 FRET inh)
CC(C)CC#Cc1ccc2c(c1)O[C@@H](CN(C)C(=O)NC1CCCC1)[C@H](C)CN([C@H](C)CO)S2(=O)=O	SIRT5 block 24.5 (no result: CaV13 FRET inh)
Cn1cnc2c(NCc3ccco3)ncnc21	DENV2 CPE inconclusive, SIRT5 block 30.4 (no result: CaV13 FRET inh)
CC(C)NC(=O)N(C)C[C@@H]1Oc2ccc(NS(=O)(=O)c3cn(C)cn3)cc2CC(=O)N([C@@H](C)CO)C[C@@H]1C	none (no result: CaV13 FRET inh)
O=C(NCc1ccc(F)cc1)c1cccnc1C(=O)O	DENV2 CPE inconclusive, SIRT5 block 23.3
CCCCCNC(=O)c1[nH]c(C(F)(F)F)nc1-c1ccccc1	DENV2 CPE 28
CCCNC(=O)Nc1ccc2c(c1)OC[C@@H](C)N(S(C)(=O)=O)C[C@@H](C)[C@H](OC)CN(C)C2=O	DENV2 CPE 43 (no result: CaV13 FRET inh)
CC(C)NC(=O)N(C)C[C@H]1OCCCC[C@H](C)Oc2ccc(NC(=O)Nc3ccc(F)cc3)cc2C(=O)N([C@H](C)CO)C[C@@H]1C	none (no result: CaV13 FRET inh)
CCO[C@H]1OC(C(=O)O)=C[C@@H](c2ccc3c(c2)OCO3)[C@@H]1CCCO	DENV2 CPE 24
O=C(CN1CCOCC1)N[C@H]1CC[C@H](CCn2cc(C3CC3)nn2)O[C@H]1CO	none (no result: CaV13 FRET inh)
S=C(NCc1ccco1)NC1CCCc2ccccc21 (configuration not stated)	none
Cc1ccc(CNC(=O)N[C@@H](Cc2ccccc2)C(=O)O)cc1	SIRT5 block 17
Cc1ccc(C)c(NC(=O)C2CCCN(S(=O)(=O)c3c(C)noc3/C=C/N(C)C)C2)c1 (configuration not stated)	S100A4 MyoIIA 121.8
CNC[C@H]1OCCCC[C@@H](C)Oc2ccc(NC(=O)Nc3ccc(C(F)(F)F)cc3)cc2C(=O)N([C@H](C)CO)C[C@@H]1C	none (no result: CaV13 FRET inh)
O=C(C[C@H]1CC[C@@H]2[C@H](COC[C@@H](O)CN2Cc2cccc(F)c2)O1)NCc1cccc(F)c1	none (no result: CaV13 FRET inh)
COc1cccc(C(=O)N2[C@H](COCc3ccccc3)C=CS2(=O)=O)c1	none
C[C@@H]1CCCCO[C@@H](CN(C)C(=O)Nc2ccc(F)cc2)[C@@H](C)CN([C@H](C)CO)C(=O)c2cc(NS(=O)(=O)c3ccccc3)ccc2O1	DENV2 CPE 31 (no result: CaV13 FRET inh)
Cc1ccc(S(=O)(=O)Nc2ccc3c(c2)C(=O)N([C@H](C)CO)C[C@@H](C)[C@H](CN(C)C(=O)Nc2ccc(F)cc2)OCCCC[C@H](C)O3)cc1	SIRT5 block 21 (no result: CaV13 FRET inh)
COCC(=O)Nc1ccc2c(c1)C(=O)N(C)C[C@@H](OC)[C@H](C)CN(Cc1cncnc1)[C@@H](C)CO2	DENV2 CPE 21 (no result: CaV13 FRET inh)
C[C@@H]1CCCCO[C@H](CN(C)S(=O)(=O)c2ccc(Cl)cc2)[C@@H](C)CN([C@@H](C)CO)C(=O)c2cc(NS(=O)(=O)c3ccccc3)ccc2O1	none (no result: CaV13 FRET inh, MLL AF4-AF9 inh)
Cc1ccccc1S(=O)(=O)N1C[C@H](O)COC[C@@H]2O[C@@H](CC(=O)N3CCCCC3)CC[C@H]21	none (no result: CaV13 FRET inh)
COc1ccc(NC(=O)N(C)C[C@H]2OCCCC[C@@H](C)Oc3ccc(NC(=O)c4ccccc4)cc3C(=O)N([C@@H](C)CO)C[C@@H]2C)cc1	none (no result: CaV13 FRET inh)
C[C@H]1CN([C@@H](C)CO)S(=O)(=O)c2ccc(C#CC(C)(C)O)cc2O[C@H]1CN(C)Cc1ccc(-c2ccccc2)cc1	SIRT5 block 23 (no result: CaV13 FRET inh)
O=C(N[C@H]1CC[C@H](CCNS(=O)(=O)c2ccc(Cl)cc2)O[C@H]1CO)c1cccc(F)c1	DENV2 CPE 55 (no result: CaV13 FRET inh)
C[C@@H]1CN([C@@H](C)CO)C(=O)Cc2cc(N(C)C)ccc2O[C@@H]1CN(C)Cc1ccc(C(=O)O)cc1	DENV2 CPE 33.2 (no result: CaV13 FRET inh)
